In ChEMBL document CHEMBL4689842, “EUbOPEN Chemogenomics Library wave 1” (2021):

Test system: U2OS
Assay: Multiplex assay against U2OS
Format: toxicity, cell-based
Conditions: human
Method in brief: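 Values for tubulin, mitochondrial-mass and membrane-permeability phenotypes are per cents of cells with healthy nuclei. These cells were identified by CellPathfinder machine-learning gating of live cells that had been stained at seeding with Hoechst33342, BioTracker Green Microtubule Cytoskeleton Dye, MitoTracker Red and Annexin V Alexa Fluor 680 and imaged on a CQ1 microscope at 37°C and 5% CO2 after compound addition. The gating first set Hoechst high-intensity objects apart from normal cells, then split normal cells into healthy, pyknosed or fragmented nuclei, and pyknosed cells into mitotic or apoptotic.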

[1] = 12 h, 1 µM, compound concentration 1 uM, replicate 1
[2] = 12 h, 1 µM, compound concentration 1 uM, replicate 2
[3] = 12 h, 10 µM, compound concentration 10 uM, replicate 1
[4] = 12 h, 10 µM, compound concentration 10 uM, replicate 2
[5] = 24 h, 1 µM, compound concentration 1 uM, replicate 1
[6] = 24 h, 1 µM, compound concentration 1 uM, replicate 2
[7] = 24 h, 10 µM, compound concentration 10 uM, replicate 1
[8] = 24 h, 10 µM, compound concentration 10 uM, replicate 2
[9] = 48 h, 1 µM, compound concentration 1 uM, replicate 1
[10] = 48 h, 1 µM, compound concentration 1 uM, replicate 2
[11] = 48 h, 10 µM, compound concentration 10 uM, replicate 1
[12] = 48 h, 10 µM, compound concentration 10 uM, replicate 2

Structure (SMILES): CC(C)NCC(O)COc1ccc(CCOCC2CC2)cc1.Cl (configuration not stated) [BETAXOLOL HYDROCHLORIDE]
- Population Apoptotic (%) [1]: 60%
- Population Fragmented Nuclei (%) [1]: 9%
- Population Healthy Nuclei (%) [1]: 84%
- Population Hoechst High Intensity Objects (%) [1]: 8%
- Population Mitochondria Different-Phenotype (%) [1]: 14%
- Population Mitotic Cells (%) [1]: 40%
- Population Normal (%) [1]: 92%
- Population Pyknosed Nuclei (%) [1]: 6%
- Population Tubulin-Different-Phenotype (%) [1]: 12%
- Total Cell Count [1]: 175
- Population Apoptotic (%) [2]: 100%
- Population Fragmented Nuclei (%) [2]: 2%
- Population Healthy Nuclei (%) [2]: 95%
- Population Hoechst High Intensity Objects (%) [2]: 16%
- Population Membrane Permeable-Phenotype (%) [2]: 6%
- Population Mitochondria Different-Phenotype (%) [2]: 2%
- Population Mitotic Cells (%) [2]: 0%
- Population Normal (%) [2]: 83%
- Population Pyknosed Nuclei (%) [2]: 2%
- Population Tubulin-Different-Phenotype (%) [2]: 9%
- Total Cell Count [2]: 55
- Population Apoptotic (%) [3]: 52%
- Population Fragmented Nuclei (%) [3]: 14%
- Population Healthy Nuclei (%) [3]: 69%
- Population Hoechst High Intensity Objects (%) [3]: 5%
- Population Membrane Permeable-Phenotype (%) [3]: 2%
- Population Mitochondria Different-Phenotype (%) [3]: 64%
- Population Mitotic Cells (%) [3]: 47%
- Population Normal (%) [3]: 94%
- Population Pyknosed Nuclei (%) [3]: 16%
- Population Tubulin-Different-Phenotype (%) [3]: 53%
- Total Cell Count [3]: 124
- Population Apoptotic (%) [4]: 23%
- Population Fragmented Nuclei (%) [4]: 9%
- Population Healthy Nuclei (%) [4]: 77%
- Population Hoechst High Intensity Objects (%) [4]: 7%
- Population Membrane Permeable-Phenotype (%) [4]: 5%
- Population Mitochondria Different-Phenotype (%) [4]: 72%
- Population Mitotic Cells (%) [4]: 76%
- Population Normal (%) [4]: 92%
- Population Pyknosed Nuclei (%) [4]: 13%
- Population Tubulin-Different-Phenotype (%) [4]: 49%
- Total Cell Count [4]: 107
- Population Apoptotic (%) [5]: 28%
- Population Fragmented Nuclei (%) [5]: 8%
- Population Healthy Nuclei (%) [5]: 83%
- Population Membrane Permeable-Phenotype (%) [5]: 3%
- Population Mitochondria Different-Phenotype (%) [5]: 10%
- Population Mitotic Cells (%) [5]: 71%
- Population Pyknosed Nuclei (%) [5]: 7%
- Population Tubulin-Different-Phenotype (%) [5]: 8%
- Total Cell Count [5]: 202
- Population Apoptotic (%) [6]: 33%
- Population Fragmented Nuclei (%) [6]: 3%
- Population Healthy Nuclei (%) [6]: 85%
- Population Hoechst High Intensity Objects (%) [6]: 5%
- Population Membrane Permeable-Phenotype (%) [6]: 4%
- Population Mitochondria Different-Phenotype (%) [6]: 6%
- Population Mitotic Cells (%) [6]: 66%
- Population Normal (%) [6]: 94%
- Population Pyknosed Nuclei (%) [6]: 10%
- Population Tubulin-Different-Phenotype (%) [6]: 2%
- Total Cell Count [6]: 59
- Population Apoptotic (%) [7]: 57%
- Population Fragmented Nuclei (%) [7]: 13%
- Population Healthy Nuclei (%) [7]: 70%
- Population Hoechst High Intensity Objects (%) [7]: 6%
- Population Membrane Permeable-Phenotype (%) [7]: 7%
- Population Mitochondria Different-Phenotype (%) [7]: 59%
- Population Mitotic Cells (%) [7]: 42%
- Population Normal (%) [7]: 93%
- Population Pyknosed Nuclei (%) [7]: 16%
- Population Tubulin-Different-Phenotype (%) [7]: 31%
- Total Cell Count [7]: 139
- Population Apoptotic (%) [8]: 40%
- Population Fragmented Nuclei (%) [8]: 7%
- Population Healthy Nuclei (%) [8]: 78%
- Population Hoechst High Intensity Objects (%) [8]: 5%
- Population Membrane Permeable-Phenotype (%) [8]: 5%
- Population Mitochondria Different-Phenotype (%) [8]: 78%
- Population Mitotic Cells (%) [8]: 60%
- Population Normal (%) [8]: 94%
- Population Pyknosed Nuclei (%) [8]: 15%
- Population Tubulin-Different-Phenotype (%) [8]: 46%
- Total Cell Count [8]: 106
- Population Apoptotic (%) [9]: 25%
- Population Fragmented Nuclei (%) [9]: 8%
- Population Healthy Nuclei (%) [9]: 81%
- Population Membrane Permeable-Phenotype (%) [9]: 2%
- Population Mitochondria Different-Phenotype (%) [9]: 7%
- Population Mitotic Cells (%) [9]: 74%
- Population Pyknosed Nuclei (%) [9]: 10%
- Population Tubulin-Different-Phenotype (%) [9]: 6%
- Total Cell Count [9]: 296
- Population Apoptotic (%) [10]: 50%
- Population Fragmented Nuclei (%) [10]: 9%
- Population Healthy Nuclei (%) [10]: 80%
- Population Hoechst High Intensity Objects (%) [10]: 3%
- Population Membrane Permeable-Phenotype (%) [10]: 5%
- Population Mitochondria Different-Phenotype (%) [10]: 16%
- Population Mitotic Cells (%) [10]: 50%
- Population Normal (%) [10]: 96%
- Population Pyknosed Nuclei (%) [10]: 9%
- Population Tubulin-Different-Phenotype (%) [10]: 10%
- Total Cell Count [10]: 87
- Population Apoptotic (%) [11]: 52%
- Population Fragmented Nuclei (%) [11]: 19%
- Population Healthy Nuclei (%) [11]: 68%
- Population Hoechst High Intensity Objects (%) [11]: 4%
- Population Membrane Permeable-Phenotype (%) [11]: 3%
- Population Mitochondria Different-Phenotype (%) [11]: 34%
- Population Mitotic Cells (%) [11]: 47%
- Population Normal (%) [11]: 95%
- Population Pyknosed Nuclei (%) [11]: 12%
- Population Tubulin-Different-Phenotype (%) [11]: 21%
- Total Cell Count [11]: 200
- Population Apoptotic (%) [12]: 54%
- Population Fragmented Nuclei (%) [12]: 9%
- Population Healthy Nuclei (%) [12]: 75%
- Population Hoechst High Intensity Objects (%) [12]: 5%
- Population Membrane Permeable-Phenotype (%) [12]: 9%
- Population Mitochondria Different-Phenotype (%) [12]: 50%
- Population Mitotic Cells (%) [12]: 45%
- Population Normal (%) [12]: 94%
- Population Pyknosed Nuclei (%) [12]: 15%
- Population Tubulin-Different-Phenotype (%) [12]: 25%
- Total Cell Count [12]: 152
